Values joined by “and” are separate entries in the source; they are usually repeats but may differ in a detail not shown here. Identical values can stand only once.
Tests used:
[1] = target: T1, Hepatocyte growth factor receptor (Homo sapiens, UniProt P08581); test: Inhibition of wild type phosphorylated MET (unknown origin) pre-incubated for 30 mins before biotinylated poly(glutamate-alanine-tyrosine) peptide addition and measured after 5 mins by HTRF assay
[2] = target: T1, Hepatocyte growth factor receptor; test: Inhibition of phosphorylated MET in human MKN45 cells assessed as reduction in pMET Y1230/1234/1235 level incubated for 1 hr by ELISA; assay type: cell-based
Procedure, shortened: (§1)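 MKN-45 is a MET-amplified human gastric tumour cell line.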

[3] = tested on: MKN-45; test: Antiproliferative activity against human MKN45 cells assessed as reduction in [14C]-thymidine incorporation incubated for 96 hrs by beta counting method; assay type: functional, cell-based; settings: MKN-45, 96 h; procedure, shortened: as §1
[4] = target: Hepatocyte growth factor receptor (Homo sapiens, UniProt P08581, L1195V); test: Inhibition of phosphorylated MET L1195V mutant (unknown origin) pre-incubated for 30 mins before biotinylated poly(glutamate-alanine-tyrosine) peptide addition and measured after 5 mins by HTRF assay
[5] = target: Hepatocyte growth factor receptor (Homo sapiens, UniProt P08581, M1250T); test: Inhibition of phosphorylated MET M1250T mutant (unknown origin) pre-incubated for 30 mins before biotinylated poly(glutamate-alanine-tyrosine) peptide addition and measured after 5 mins by HTRF assay
Sequence of Hepatocyte growth factor receptor (Homo sapiens, UniProt P08581, M1250T) (P08581 25-1390 M1250T limits assumed): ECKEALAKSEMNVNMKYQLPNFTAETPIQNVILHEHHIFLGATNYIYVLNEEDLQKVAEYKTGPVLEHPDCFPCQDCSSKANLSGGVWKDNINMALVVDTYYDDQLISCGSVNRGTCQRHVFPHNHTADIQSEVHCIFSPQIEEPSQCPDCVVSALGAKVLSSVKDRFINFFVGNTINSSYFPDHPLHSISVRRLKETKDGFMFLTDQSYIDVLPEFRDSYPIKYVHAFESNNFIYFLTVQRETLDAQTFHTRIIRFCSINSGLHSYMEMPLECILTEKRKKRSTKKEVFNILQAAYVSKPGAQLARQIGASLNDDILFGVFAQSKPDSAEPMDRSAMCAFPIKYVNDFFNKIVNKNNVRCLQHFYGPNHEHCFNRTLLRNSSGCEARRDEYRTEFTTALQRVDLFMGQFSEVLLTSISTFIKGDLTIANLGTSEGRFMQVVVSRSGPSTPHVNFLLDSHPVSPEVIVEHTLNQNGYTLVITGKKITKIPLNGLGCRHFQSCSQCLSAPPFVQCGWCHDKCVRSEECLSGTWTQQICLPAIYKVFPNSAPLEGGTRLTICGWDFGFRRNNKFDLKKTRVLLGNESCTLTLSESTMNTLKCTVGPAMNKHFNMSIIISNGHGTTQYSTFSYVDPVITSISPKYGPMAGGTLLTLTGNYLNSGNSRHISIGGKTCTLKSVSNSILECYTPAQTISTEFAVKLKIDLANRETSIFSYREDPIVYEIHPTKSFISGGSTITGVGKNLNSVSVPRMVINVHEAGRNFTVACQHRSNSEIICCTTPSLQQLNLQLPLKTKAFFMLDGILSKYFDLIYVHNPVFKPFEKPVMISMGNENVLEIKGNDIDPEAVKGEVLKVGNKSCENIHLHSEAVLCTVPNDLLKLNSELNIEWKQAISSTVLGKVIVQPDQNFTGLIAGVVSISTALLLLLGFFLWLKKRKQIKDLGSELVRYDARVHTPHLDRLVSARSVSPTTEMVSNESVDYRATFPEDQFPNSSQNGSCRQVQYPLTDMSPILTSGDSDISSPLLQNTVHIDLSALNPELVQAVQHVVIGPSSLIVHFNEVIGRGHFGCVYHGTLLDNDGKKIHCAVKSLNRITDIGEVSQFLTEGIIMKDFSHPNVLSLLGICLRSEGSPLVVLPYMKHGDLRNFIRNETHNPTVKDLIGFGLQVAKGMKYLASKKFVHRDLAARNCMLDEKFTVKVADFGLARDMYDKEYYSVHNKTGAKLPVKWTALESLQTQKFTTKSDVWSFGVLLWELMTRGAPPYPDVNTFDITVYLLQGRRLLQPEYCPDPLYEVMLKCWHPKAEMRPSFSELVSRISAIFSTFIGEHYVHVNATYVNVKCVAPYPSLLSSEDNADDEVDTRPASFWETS

[6] = target: Hepatocyte growth factor receptor (Homo sapiens, UniProt P08581, Y1230H); test: Inhibition of phosphorylated MET Y1230H mutant (unknown origin) pre-incubated for 30 mins before biotinylated poly(glutamate-alanine-tyrosine) peptide addition and measured after 5 mins by HTRF assay
Sequence of Hepatocyte growth factor receptor (Homo sapiens, UniProt P08581, Y1230H) (P08581 25-1390 Y1230H limits assumed): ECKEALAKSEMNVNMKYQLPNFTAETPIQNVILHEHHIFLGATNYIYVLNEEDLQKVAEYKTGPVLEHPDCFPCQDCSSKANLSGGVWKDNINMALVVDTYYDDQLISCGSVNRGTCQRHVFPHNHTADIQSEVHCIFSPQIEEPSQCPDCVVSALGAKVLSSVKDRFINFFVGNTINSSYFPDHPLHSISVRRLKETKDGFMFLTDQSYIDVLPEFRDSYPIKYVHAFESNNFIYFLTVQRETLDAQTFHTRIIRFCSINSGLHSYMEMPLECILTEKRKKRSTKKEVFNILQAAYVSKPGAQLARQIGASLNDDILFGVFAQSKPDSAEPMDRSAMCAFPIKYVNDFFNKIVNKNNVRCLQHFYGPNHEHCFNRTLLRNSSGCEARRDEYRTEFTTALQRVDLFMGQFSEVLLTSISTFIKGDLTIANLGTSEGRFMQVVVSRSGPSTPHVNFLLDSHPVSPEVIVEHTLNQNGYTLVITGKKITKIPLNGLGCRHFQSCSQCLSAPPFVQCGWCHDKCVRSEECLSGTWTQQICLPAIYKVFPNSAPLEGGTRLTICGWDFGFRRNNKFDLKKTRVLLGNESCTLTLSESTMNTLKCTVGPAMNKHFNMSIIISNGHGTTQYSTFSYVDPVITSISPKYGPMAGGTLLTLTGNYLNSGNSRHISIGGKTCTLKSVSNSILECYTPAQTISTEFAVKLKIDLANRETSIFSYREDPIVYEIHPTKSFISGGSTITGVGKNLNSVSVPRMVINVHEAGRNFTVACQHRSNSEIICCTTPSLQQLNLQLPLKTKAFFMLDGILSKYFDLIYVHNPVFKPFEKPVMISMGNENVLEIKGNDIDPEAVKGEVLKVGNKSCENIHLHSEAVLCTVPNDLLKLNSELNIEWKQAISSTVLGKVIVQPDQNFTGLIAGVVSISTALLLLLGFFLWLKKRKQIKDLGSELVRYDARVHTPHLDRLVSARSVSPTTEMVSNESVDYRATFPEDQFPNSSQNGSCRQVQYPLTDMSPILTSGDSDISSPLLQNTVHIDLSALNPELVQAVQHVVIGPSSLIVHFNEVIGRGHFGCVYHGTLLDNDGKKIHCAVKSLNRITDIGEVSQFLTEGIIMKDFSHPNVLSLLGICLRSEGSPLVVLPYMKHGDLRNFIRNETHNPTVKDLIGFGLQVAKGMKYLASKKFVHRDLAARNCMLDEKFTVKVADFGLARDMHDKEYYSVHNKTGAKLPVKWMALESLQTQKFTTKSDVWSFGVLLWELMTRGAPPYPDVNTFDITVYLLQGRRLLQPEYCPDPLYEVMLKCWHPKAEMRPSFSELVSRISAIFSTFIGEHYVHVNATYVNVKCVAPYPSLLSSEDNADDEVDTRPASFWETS

[7] = Lipophilicity, log D of the compound by HPLC method; assay type: physicochemical
[8] = Equilibrium solubility in phosphate buffer in absence of 10% Labrasol at pH 7.4; assay type: physicochemical
[9] = Equilibrium solubility in phosphate buffer in presence of 10% Labrasol at pH 7.4; assay type: physicochemical; settings: phosphate buffer with 10% Labrasol
[10] = target: T1, Hepatocyte growth factor receptor; test: Binding affinity to MET (unknown origin) by isothermal titration calorimetry
[11] = Apparent permeability from apical to basolateral side in human Caco2/TC7 cells at 20 uM by liquid chromatography-tandem mass spectrometry; settings: Caco-2
[12] = Drug metabolism in human hepatic microsomes at 5 uM incubated for 20 mins in presence of NADPH by liquid chromatography-tandem mass spectrometry; assay type: ADME, Microsome; settings: liver microsomes, read-out: Drug metabolism
[13] = target: Cytochrome P450 3A4 (Homo sapiens, UniProt P08684); test: Inhibition of human recombinant CYP3A4 co-expressed with human P450 reductase and human b5 reductase assessed as reduction in 7-Hydroxyquinoline production using 7-benzyloxyquinoline as substrate and NADPH incubated for 15 mins by fluorimetry; assay type: ADME
Sequence of Cytochrome P450 3A4 (P08684 whole entry): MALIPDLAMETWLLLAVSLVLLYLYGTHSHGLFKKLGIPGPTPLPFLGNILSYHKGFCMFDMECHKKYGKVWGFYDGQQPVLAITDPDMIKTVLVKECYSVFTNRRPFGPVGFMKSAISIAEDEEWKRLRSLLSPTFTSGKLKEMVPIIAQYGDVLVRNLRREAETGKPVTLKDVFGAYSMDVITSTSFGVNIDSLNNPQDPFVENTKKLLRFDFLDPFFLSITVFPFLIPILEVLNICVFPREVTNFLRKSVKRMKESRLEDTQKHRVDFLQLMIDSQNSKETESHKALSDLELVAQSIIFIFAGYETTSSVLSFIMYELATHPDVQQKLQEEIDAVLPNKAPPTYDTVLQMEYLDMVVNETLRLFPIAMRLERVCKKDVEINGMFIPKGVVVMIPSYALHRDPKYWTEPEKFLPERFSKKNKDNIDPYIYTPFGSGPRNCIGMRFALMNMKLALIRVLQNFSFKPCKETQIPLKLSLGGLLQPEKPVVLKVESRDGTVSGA

[14] = Oral bioavailability in mouse; assay type: ADME, organism-based; settings: in vivo
[15] = AUC in SCID mouse bearing advanced-stage human Hs746T cells at 20 mg/kg, iv administered as single dose after 1 to 72 hrs by liquid chromatography-tandem mass spectrometry; assay type: ADME, organism-based; settings: in vivo
[16] = Clearance in SCID mouse bearing advanced-stage human Hs746T cells at 20 mg/kg, iv administered as single dose after 1 to 72 hrs by liquid chromatography-tandem mass spectrometry; assay type: ADME, organism-based; settings: in vivo
[17] = Volume of distribution at steady state in SCID mouse bearing advanced-stage human Hs746T cells at 20 mg/kg, iv administered as single dose after 1 to 72 hrs by liquid chromatography-tandem mass spectrometry; assay type: ADME, organism-based; settings: in vivo, read-out: Vdss
[18] = Drug uptake in tumor of SCID mouse bearing advanced-stage human Hs746T cells at 20 mg/kg, iv administered as single dose after 1 to 72 hrs by liquid chromatography-tandem mass spectrometry; assay type: ADME, organism-based, Neoplasm; settings: in vivo
[19] = tested on: Mus musculus; test: Inhibition of MET Y1349 phosphorylation in SCID mouse bearing advanced-stage human Hs746T cells at 20 mg/kg, iv administered as single dose after 4 to 48 hrs by using MSD assay; assay type: functional, organism-based; settings: TDE = time-dependent effect
[20] = tested on: Mus musculus; test: Inhibition of MET Y1349 phosphorylation in SCID mouse bearing advanced-stage human Hs746T cells at 20 mg/kg, iv administered as single dose after 4 hrs by using MSD assay; assay type: functional
[21] = tested on: Mus musculus; test: Inhibition of MET Y1349 phosphorylation in SCID mouse bearing advanced-stage human Hs746T cells at 20 mg/kg, iv administered as single dose after 24 hrs by using MSD assay; assay type: functional
[22] = tested on: Mus musculus; test: Inhibition of MET Y1349 phosphorylation in SCID mouse bearing advanced-stage human Hs746T cells at 20 mg/kg, iv administered as single dose after 48 hrs by using MSD assay; assay type: functional
[23] = Drug uptake in tumor of SCID mouse bearing advanced-stage human Hs746T cells at 20 mg/kg, iv administered as single dose after 24 hrs by liquid chromatography-tandem mass spectrometry; assay type: ADME, organism-based, Neoplasm; settings: read-out: Drug uptake
[24] = Unbound drug uptake in tumor of SCID mouse bearing advanced-stage human Hs746T cells at 20 mg/kg, iv administered as single dose after 24 hrs by liquid chromatography-tandem mass spectrometry; assay type: ADME, organism-based, Neoplasm; settings: in vivo
[25] = Protein binding in plasma of SCID mouse bearing advanced-stage human Hs746T cells at 20 mg/kg, iv administered as single dose after 24 hrs by liquid chromatography-tandem mass spectrometry; assay type: ADME, organism-based; settings: read-out: PPB (converted)
[26] = Clearance in mouse at 1 mg/kg, iv; assay type: ADME, organism-based; settings: in vivo
[27] = Clearance in mouse at 1 mg/kg, iv relative to hepatic blood flow; assay type: ADME, organism-based; settings: in vivo
[28] = Volume of distribution at steady state in mouse at 1 mg/kg, iv; assay type: ADME, organism-based; settings: in vivo, read-out: Vdss
[29] = Terminal half life in mouse at 1 mg/kg, iv […]; assay type: ADME, organism-based; settings: in vivo, read-out: beta t1/2 (converted)
[30] = Clearance in rat at 5 mg/kg, iv; assay type: ADME, organism-based; settings: in vivo
[31] = Clearance in rat at 5 mg/kg, iv relative to hepatic blood flow; assay type: ADME, organism-based; settings: in vivo
[32] = Volume of distribution at steady state in rat at 5 mg/kg, iv; assay type: ADME, organism-based; settings: in vivo, read-out: Vdss
[33] = Terminal half life in rat at 5 mg/kg, iv […]; assay type: ADME, organism-based; settings: in vivo, read-out: beta t1/2 (converted)
[34] = Clearance in dog at 3 mg/kg, iv; assay type: ADME, organism-based, Canis lupus familiaris; settings: in vivo
[35] = Clearance in dog at 3 mg/kg, iv relative to hepatic blood flow; assay type: ADME, organism-based, Canis lupus familiaris; settings: in vivo
[36] = Volume of distribution at steady state in dog at 3 mg/kg, iv; assay type: ADME, organism-based, Canis lupus familiaris; settings: in vivo, read-out: Vdss
[37] = Terminal half life in dog at 3 mg/kg, iv; assay type: ADME, organism-based, Canis lupus familiaris; settings: in vivo, read-out: beta t1/2 (converted)
[38] = Drug distribution in rat at 25 mg/kg administered as [14C[-labeled compound through infusion after 1 to 2 hrs; assay type: ADME, organism-based; settings: in vivo, iv
[39] = Drug distribution in rat tumor at 25 mg/kg administered as [14C[-labeled compound through infusion after 1 to 2 hrs; assay type: ADME, organism-based, Neoplasm; settings: in vivo, iv
[40] = Drug level in advanced solid tumor patient at 50 to 740 mg/m2 during phase-1 trial; assay type: ADME; settings: human, in vivo
[41] = Terminal half life in advanced solid tumor patient at 50 to 740 mg/m2 during phase-1 trial; assay type: ADME; settings: human, in vivo; read-out: beta t1/2 (converted)
[42] = Blood clearance in advanced solid tumor patient at 50 to 740 mg/m2 during phase-1 trial; assay type: ADME, tissue-based; settings: human, whole blood
[43] = Blood clearance in advanced solid tumor patient at 50 to 740 mg/m2 relative to hepatic blood flow during phase-1 trial; assay type: ADME, tissue-based; settings: human
[44] = Volume of distribution at steady state in advanced solid tumor patient at 50 to 740 mg/m2 during phase-1 trial; assay type: ADME; settings: human, in vivo; read-out: Vdss
[45] = Toxicity in advanced solid tumor patient at 50 to 740 mg/m2 during phase-1 trial; settings: human, in vivo
[46] = in vivo; settings: SCID, mouse, tumor/plasma, iv, 20 mg/kg

T1 sequence (P08581 whole entry): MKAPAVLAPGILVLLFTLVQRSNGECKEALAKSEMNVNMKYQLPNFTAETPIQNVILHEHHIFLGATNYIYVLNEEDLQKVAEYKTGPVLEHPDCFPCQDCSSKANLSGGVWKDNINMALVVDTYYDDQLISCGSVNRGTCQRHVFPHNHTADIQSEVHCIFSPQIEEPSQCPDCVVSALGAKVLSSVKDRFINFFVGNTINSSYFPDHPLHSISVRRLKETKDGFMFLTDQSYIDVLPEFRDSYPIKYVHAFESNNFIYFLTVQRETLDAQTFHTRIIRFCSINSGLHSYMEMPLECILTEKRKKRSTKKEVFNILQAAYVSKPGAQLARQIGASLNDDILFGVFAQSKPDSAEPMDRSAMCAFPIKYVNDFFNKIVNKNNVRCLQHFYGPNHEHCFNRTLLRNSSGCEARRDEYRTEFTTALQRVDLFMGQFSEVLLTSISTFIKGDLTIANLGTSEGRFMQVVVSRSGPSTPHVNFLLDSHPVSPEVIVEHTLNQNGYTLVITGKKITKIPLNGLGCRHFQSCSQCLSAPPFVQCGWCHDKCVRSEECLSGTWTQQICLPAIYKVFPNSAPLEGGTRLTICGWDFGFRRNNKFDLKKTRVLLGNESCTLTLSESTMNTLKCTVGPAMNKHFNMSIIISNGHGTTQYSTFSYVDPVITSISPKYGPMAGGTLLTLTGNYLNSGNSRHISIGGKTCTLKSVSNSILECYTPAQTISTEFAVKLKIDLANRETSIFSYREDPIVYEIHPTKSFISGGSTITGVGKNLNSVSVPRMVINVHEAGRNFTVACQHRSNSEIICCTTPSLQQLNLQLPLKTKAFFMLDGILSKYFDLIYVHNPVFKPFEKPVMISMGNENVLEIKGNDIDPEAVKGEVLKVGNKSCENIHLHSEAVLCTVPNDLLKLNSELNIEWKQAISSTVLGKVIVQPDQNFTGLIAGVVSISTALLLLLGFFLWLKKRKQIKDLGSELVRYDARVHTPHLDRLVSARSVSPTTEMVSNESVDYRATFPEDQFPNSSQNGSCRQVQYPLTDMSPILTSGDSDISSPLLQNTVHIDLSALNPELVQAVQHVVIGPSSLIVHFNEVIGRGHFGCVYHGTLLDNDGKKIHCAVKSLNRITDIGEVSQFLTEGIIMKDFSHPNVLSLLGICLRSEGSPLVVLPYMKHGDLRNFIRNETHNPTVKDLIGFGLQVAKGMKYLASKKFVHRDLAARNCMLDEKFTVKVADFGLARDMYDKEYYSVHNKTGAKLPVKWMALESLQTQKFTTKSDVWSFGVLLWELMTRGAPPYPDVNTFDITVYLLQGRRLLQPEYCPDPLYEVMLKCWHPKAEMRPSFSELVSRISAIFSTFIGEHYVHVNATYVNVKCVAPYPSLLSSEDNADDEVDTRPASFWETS

O=C(NCCN1CCOCC1)Nc1nc2ccc(Sc3nnc4ccc(-c5ccc(F)cc5)nn34)cc2s1 [SAR-125844]
IC50 [1]: 4 nM
IC50 [2]: 5 nM
IC50 [3]: 7 nM
IC50 [4]: 64 nM
IC50 [5]: 6 nM
IC50 [6]: 204 nM
logD [7]: 4.2
solubility thermodynamic [8]: < 1 µM
solubility thermodynamic [9]: 500 µM
Kd [10]: 0.9 nM
Papp A→B at 20 µM [11]: 0.9 ×10⁻⁶ cm/s
metabolised at 20 min, 5 µM [12]: 23%
IC50 [13]: > 200000 nM
bioavailability [14]: 2%
AUC [15]: 6190 ng·h/mL
clearance [16]: 51.7 mL/min/kg
Vd [17]: 4.2 L/kg
Drug uptake [18]: Active
inhibition [19]: Tde
inhibition in vivo at 20 mg/kg [20]: 96%
inhibition in vivo at 20 mg/kg [21]: 80%
inhibition in vivo at 20 mg/kg [22]: 61%
concentration at 24 h [23]: 300 ng/mL
Drug uptake(free) [24]: 2 nM
fraction unbound at 24 h [25]: 0.0033
clearance [26]: 46.7 mL/min/kg
CL [27]: 54%
Vd [28]: 3.2 L/kg
half-life [29]: 4.8 h
clearance [30]: 25 mL/min/kg
CL [31]: 36%
Vd [32]: 2.9 L/kg
half-life [33]: 3.6 h
clearance [34]: 8.33 mL/min/kg
CL [35]: 20%
Vd [36]: 1.3 L/kg
half-life [37]: 3.8 h
Drug uptake [38]: Active
Drug uptake [39]: Active
Drug uptake [40]: Dose-dependent effect
half-life [41]: 15.9 h
clearance [42]: 565 mL/min and 8.33 mL/min/kg
CL [43]: 37%
Vd [44]: 505 L and 7.2 L/kg
MTD [45]: 570 mg/m2
Kp [46]: 8.1
